Data: article PMC4569539 (Bioorganic & medicinal chemistry letters, 2015)
Where two headings read alike, the source gives them in different places.

Legend:
[1] = stated as known for 1 and related congeners, no reference given; cited from earlier work
[2] = type: in vivo; conditions: plasma concentration after ip versus oral administration
acetylated α-tubulin = assay: Acetylated α-tubulin in brain homogenates after repeated dosing; type: in vivo; conditions: normal mice, 1 day after two 5 mg/kg doses (ip)
[3] = Brain and plasma pharmacokinetics after ip administration of 5 mg/kg; type: in vivo; conditions: mice, after ip injection of 5 mg/kg of 4
Outline: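 Mice received the test compound at 5 mg/kg ip. Brain and plasma levels were followed over time to give elimination rates from each compartment. In a repeat-dose arm, tissues were sampled 4 h after a single 5 mg/kg ip dose or 4 h after the second of two doses given 4 h apart. Brain-to-plasma concentration ratios were calculated for each regimen.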

[4] = cited from earlier work

SMILES	distribution of metabolites in brain and plasma samples [3]	brain penetration [4]	differential between brain and plasma half-life [4]	further results
CNCCCOc1cc(F)c(-c2c(Cl)nc3ncnn3c2N[C@@H](C)C(F)(F)F)c(F)c1 [compound 1, cevipabulin]				oral bioavailability [1]: orally bioavailable
C[C@H](Nc1c(-c2c(F)cc(OCCCO)cc2F)c(Cl)nc2ncnn12)C(F)(F)F [compound 4, (S)-3-(4-(5-Chloro-7-((1,1,1-trifluoropropan-2-yl)amino)-[1,2,4]triazolo[1,5-a]pyrimidin-6-yl)-3,5-difluorophenoxy)-propan-1-ol]				oral bioavailability [2]: orally bioavailable; acetylated α-tubulin (marker of stable MTs) in brain homogenates (acetylated α-tubulin): significant elevation
C[C@H](Nc1c(-c2c(F)cc(OCCC(=O)O)cc2F)c(Cl)nc2ncnn12)C(F)(F)F [compound 5]	detected predominantly in plasma			
C[C@H](Nc1c(-c2c(F)cc(O)cc2F)c(Cl)nc2ncnn12)C(F)(F)F [compound 6]	detected predominantly in plasma			
C/C(=C\c1csc(C)n1)[C@@H]1C[C@@H]2O[C@]2(C)CCC[C@H](C)[C@H](O)[C@@H](C)C(=O)C(C)(C)[C@@H](O)CC(=O)O1 [epothilone B]		brain penetrant	large differential	
C/C1=C/C[C@@H](/C(C)=C/c2csc(C)n2)OC(=O)C[C@H](O)C(C)(C)C(=O)[C@H](C)[C@@H](O)[C@@H](C)CCC1 [epothilone D]		brain penetrant	large differential	
